STAT1 inh: STAT1 signaling inhibitors, primary screen, cell-based, HTS, luciferase reporter; NIH 3T3 STAT1-luciferase reporter, IFN-gamma, luminescence; inhibition, % at 5.5 µM; actives 0.35% (n = 200,000); AID 920, 2007;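 active = inhibition above a set limit, the mean inhibition across all tested compounds plus 3 SD, cut at about 34% in these data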
STAT3 blocker: IL-6 driven STAT3 reporter inhibitors, primary screen, U3A cells, luciferase, luminescence, MLSCN library; IL-6 STAT3-luciferase reporter; host cell line lacks STAT1; inhibition, % at 5.5 µM; actives 0.89% (n = 190,000);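 active = inhibition above the mean inhibition across all screened compounds plus 3 SD, cut at about 44% in these data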
STAT3 act-1: IL-6 driven STAT3 reporter potentiators, primary screen, U3A cells, luciferase, luminescence, MLSCN library. IL-6 STAT3-luciferase reporter; 100% = signal with IL-6 EC80 alone. activation (% of control), % at 5.6 µM. actives 0.91% (n = 190,000);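 active = activation above the screen-wide mean of compound activation plus 3 SD, cut at about 130% in these data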
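system = STAT3-luciferase reporter U3A cells | reagent = IL-6 stimulus at 33 ng/mL final | timing = 1 h compound pre-exposure, 6 h IL-6 stimulation, 37 °C | measured by = luminescence | evaluation = % activation versus median of IL-6-stimulated wells | control set = IL-6-only wells as 100% reference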
PERK inhibitor: block of dimerizer-induced PERK translation repression, primary screen, PERK inhibitor project, CHO PERK-DD cells, SEAP luminescence, HTS | Eukaryotic translation initiation factor 2-alpha kinase 3 (Homo sapiens), Q9NZJ5 | CHO PERK-DD fusion, SEAP luminescence translation reporter | inhibition, % at 5.6 µM | actives 0.17% (n = 220,000);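 active = inhibition above the mean inhibition of all tested compounds plus 3 SD, set separately per screening campaign, cut at about 2.9% in these data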;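 also: PERK kinase domain activated by AP20187 dimerizer at 100 nM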
Target sequence (Q9NZJ5 whole entry, looked up, the tested form may be a part): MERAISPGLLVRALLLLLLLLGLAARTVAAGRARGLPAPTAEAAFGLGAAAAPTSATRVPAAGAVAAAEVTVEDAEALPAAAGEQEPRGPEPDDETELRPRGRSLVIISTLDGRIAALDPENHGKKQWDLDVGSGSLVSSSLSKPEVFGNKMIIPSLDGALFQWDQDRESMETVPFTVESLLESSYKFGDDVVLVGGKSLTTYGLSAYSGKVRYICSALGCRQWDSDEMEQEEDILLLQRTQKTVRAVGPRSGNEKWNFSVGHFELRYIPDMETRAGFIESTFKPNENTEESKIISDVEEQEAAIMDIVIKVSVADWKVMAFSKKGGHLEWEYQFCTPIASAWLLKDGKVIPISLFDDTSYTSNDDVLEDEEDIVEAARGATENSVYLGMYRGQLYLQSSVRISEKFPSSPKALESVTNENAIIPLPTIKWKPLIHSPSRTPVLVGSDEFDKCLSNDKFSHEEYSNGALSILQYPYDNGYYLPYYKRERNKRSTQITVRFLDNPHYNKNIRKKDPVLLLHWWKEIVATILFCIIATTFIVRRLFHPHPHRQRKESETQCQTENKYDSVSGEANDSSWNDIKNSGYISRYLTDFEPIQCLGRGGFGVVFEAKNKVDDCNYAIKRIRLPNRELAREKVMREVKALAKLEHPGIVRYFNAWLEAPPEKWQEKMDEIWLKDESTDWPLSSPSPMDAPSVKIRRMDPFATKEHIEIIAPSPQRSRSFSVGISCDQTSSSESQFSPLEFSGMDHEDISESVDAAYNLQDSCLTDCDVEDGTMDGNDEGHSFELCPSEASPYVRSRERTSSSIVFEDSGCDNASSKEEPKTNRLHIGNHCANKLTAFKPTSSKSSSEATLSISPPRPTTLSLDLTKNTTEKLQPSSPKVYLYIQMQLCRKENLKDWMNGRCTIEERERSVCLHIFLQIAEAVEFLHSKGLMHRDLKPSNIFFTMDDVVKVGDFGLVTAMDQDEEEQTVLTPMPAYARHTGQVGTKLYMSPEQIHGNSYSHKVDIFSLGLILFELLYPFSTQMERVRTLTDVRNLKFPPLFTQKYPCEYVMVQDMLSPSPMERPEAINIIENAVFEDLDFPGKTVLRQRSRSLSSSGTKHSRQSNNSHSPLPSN
STAT3 act-2: STAT3 reporter potentiators, retest of hits, confirmation, U3A cells, luciferase, luminescence. shares compounds with STAT3 act-1. IL-6 potentiation; U3A cells lack STAT1; 100 means same as IL-6 alone. potentiation (% of control), % at 5.7 µM. actives 64% (n = 1,200). AID 1267, 2008;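 active = percent activation of the STAT3 luciferase reporter above a set limit taken from the earlier primary screen, cut at about 130% in these data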
NFkB act STAT3ct: NF-kB reporter activators in human cells, counter-screen for STAT3 activator project; NF-kappaB reporter activation; activation (% of control), % at 5.7 µM; actives 11% (n = 1,200); shares compounds with STAT3 act-1; in the data active = activation above about 120%;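 also: reporter induced by TNF-alpha stimulation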
STAT1 act STAT3c: STAT1 reporter activators, IFN-gamma induced, counter-screen for STAT3 activator project, cell-based, NIH 3T3, luciferase luminescence; shares compounds with STAT3 act-1; NIH 3T3 STAT1-luciferase reporter; activation (% of control), % at 5.7 µM; actives 13% (n = 1,200);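 active = activation above the solvent-only control well mean plus 3 SD, set per screening run, cut at about 120% in these data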
Hits are given with their value; 0 = inactive; - = no result given. An excerpt weighted towards active compounds, which were near 1.8% of everything screened.

SMILES	STAT1 inh	STAT3 blocker	STAT3 act-1	PERK inhibitor	STAT3 act-2	NFkB act STAT3ct	STAT1 act STAT3c
Cc1cc(C)c2oc(-c3ccc(Cl)c(NC(=O)c4ccc(C#N)cc4F)c3)nc2c1	0	0	173	0	165	0	0
Cn1cccc1/C=C1\Cc2ccccc2C1=O	0	0	0	0	-	-	-
CN1CCOCCOCCN(C)C1=O	0	0	0	0	-	-	-
CCOC(=O)Cc1cc(-c2ccccc2)nc2ccc3ccccc3c12	0	0	136.0	0	0	0	0
COc1ccccc1C(C)NC(=O)CCOc1cccc(C)c1 (stereo not given)	0	0	0	0	-	-	-
Cn1c(O)c(N=Nc2ccc(F)cc2)c2ccccc21	0	0	152.3	0	165.2	0	0
CCOC(=O)c1[nH]c2ccccc2c1NC(=S)Nc1ccccc1	0	0	157	0	163	0	0
O=C(Cn1c(C(F)(F)F)nc2ccccc21)OCC(=O)c1c[nH]c2ccccc12	0	0	137.6	0	0	0	0
COc1ccc(C(=O)Nc2cc(Cl)ccc2OC(=O)c2ccc(OC)cc2)cc1	0	0	0	0	-	-	-
COc1ccccc1-c1nc(SCC(=O)O)n[nH]1	0	0	136.9	0	0	0	0
CC(C)Cc1cc(C(=O)Nc2cc(C(F)(F)F)ccc2Cl)no1	0	0	143	0	0	0	0
O=C(NCCCN1CCOCC1)c1ccc(Cl)s1	0	0	0	0	-	-	-
CC1(C)OC(c2ccccc2)=C/C(=C/C=N/NC(=O)c2ccncc2)O1	0	0	0	0	-	-	-
O=C(NCc1ccccc1)c1ccc(CN(c2ccccn2)S(=O)(=O)c2ccccc2)cc1	0	0	0	0	-	-	-
CC1Oc2ccccc2OC1C(=O)Nc1ccccn1 (stereo not given)	0	0	156	0	144	0	0
CCC(C)c1ccccc1OCCn1ccnc1 (stereo not given)	0	0	0	0	-	-	-
CCn1c(C(=O)Nc2ccsc2C(=O)OC)cc2sc(Cl)cc21	0	0	165	0	138	0	0
O=C(c1cc[n+]([O-])cc1)N1CCc2c([nH]c3ccccc23)C1c1ccccc1Cl (stereo not given)	0	0	176	0	155	0	0
Cc1cccc(C)c1Nc1nnc(SC/C(O)=C(\C#N)c2nc3ccccc3[nH]2)s1	0	0	143.1	0	152.3	0	0
Cc1[nH]n(-c2ccccc2)c(=O)c1N=Nc1ccccc1O	0	0	168	0	171	0	123
COC(=O)c1sccc1NC(=O)c1ccc(Br)s1	0	0	150	0	146	0	0
Cc1nn(-c2ccccc2C(=O)O)c(=O)c2ccccc12	0	0	0	0	-	-	-
COC(=O)c1[nH]c(C)c(/C(O)=C2\C(=O)C(=O)N(CCN3CCOCC3)C2c2cccnc2)c1C (stereo not given)	0	0	138.2	0	0	0	0
O=C1CC(c2ccccc2Cl)=NN(c2ncnc3ccccc23)C1=O	0	0	148	0	146	0	0
COc1cc2c(cc1OC)C(c1ccc3c(c1)OCO3)C1=C(CC(C)(C)CC1=O)N2 (stereo not given)	0	0	0	0	-	-	-
SMILES	STAT1 inh	STAT3 blocker	STAT3 act-1	PERK inhibitor	STAT3 act-2	NFkB act STAT3ct	STAT1 act STAT3c
O=C(Nc1cc(S(=O)(=O)N2CCOCC2)ccc1N1CCOCC1)C1CCCO1 (stereo not given)	0	0	0	0	-	-	-
Cc1[nH]c2ccccc2c1Cc1nnc(SCC(N)=O)o1	0	0	152.9	0	0	0	0
S=C1NC2(CCCCC2)Nc2ccccc21	0	0	138	0	0	0	0
Cc1ccc(NC(=S)N(CCCN2CCC(C)CC2)Cc2ccco2)cc1C	0	0	0	0	-	-	-
CC(C)Cc1nc2sc3c(c2c(=O)n1N)CC(C)(C)OC3	-	-	-	0	-	-	-
CC(=O)c1cccc(NC(=S)NC(=O)c2ccc(C)cc2Cl)c1	0	0	0	0	-	-	-
COc1cc(NC(=S)Nc2ccccn2)c(OC)cc1Cl	0	0	0	0	-	-	-
Cc1ccc(C(=O)Nc2cc(Cl)ccc2OC(=O)c2ccc(C)cc2)cc1	0	0	140	0	0	0	0
CC(=O)Nc1cccc(NC(=O)CSc2ccc(-c3cccnc3)nn2)c1	0	0	140	0	0	0	0
Fc1ccccc1N1CCN(c2ncnc3nc[nH]c23)CC1	-	-	-	0	-	-	-
CC(C)(C)c1cc(C(=O)N2CCc3ccccc32)ccn1	0	0	0	0	-	-	-
O=C1Nc2ccc(Br)cc2C12NNc1ccccc1O2 (stereo not given)	0	0	141.3	0	0	0	0
COc1ccc(Nc2nc(-c3cccs3)cs2)c(OC)c1	0	0	0	0	-	-	-
N/C(=N\NC(=O)c1cccc(F)c1)c1cc2ccccc2oc1=O	-	-	-	0	-	-	-
O=[N+]([O-])c1ccc(S(=O)(=O)N2CCN(Cc3c[nH]c4ccccc34)CC2)cc1	0	0	151.8	0	155.2	0	0
Cc1c(C(=O)N2CCOCC2)cc(C(C)(C)C)n1-c1ccccc1	-	-	-	0	-	-	-
C=CCOc1ccc(CNc2ccc3[nH]c(=O)[nH]c3c2)cc1OC	0	0	0	0	-	-	-
Cc1cccc2c1NC(=O)/C2=C\C(=O)c1cccs1	0	0	147.5	0	136.3	0	0
Cc1cccc(N=C2N=C(N)c3ccccc32)c1	0	0	0	0	-	-	-
COc1ccc(C(NC(=O)N2CC(C)OC(C)C2)C(Cl)(Cl)Cl)cc1F (stereo not given)	0	0	0	0	-	-	-
Cc1ccc(-c2nc(N)n(C(=O)Cc3ccccc3)n2)cc1	0	0	0	0	-	-	-
CCN(CC)CCNC(=O)c1cc2c(-c3ccc(Cl)cc3)nn(C)c2s1	0	0	177	0	165	0	0
CCOC(=O)C(Oc1ccc2c(-c3ccccc3)cc(=O)oc2c1)c1ccccc1 (stereo not given)	0	0	0	0	-	-	-
COC(=O)c1c(NC(=O)c2ccc(Br)s2)sc2c1CCC2	0	0	137	0	0	0	0
COc1ccc(OC)c(Nc2nc(-c3cccs3)cs2)c1	0	0	146.5	0	0	0	0
Cc1ccc2cccc(NC(=S)NC(=O)c3ccccc3)c2n1	0	0	169	0	170	0	0

Source: PubChem BioAssay (The Scripps Research Institute Molecular Screening Center)
